# Reference: ChEMBL document CHEMBL1139327, “Synthesis and biological properties of Pachastrissamine (jaspine B) and diastereoisomeric jaspines” (2009)
# The source made the active and inactive calls. The calls are words filed in the database; no cut-off is given here.
# Columns and labels:
# A549 [1] = assay: Cytotoxicity against human A549 cells after 24 hrs by MTT assay in absence of 3-methyladenine; assay type: functional
# Method in brief: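 A549 (ATCC) grown in HAM F12 with glutamine + 10% FBS, 37 °C, 5% CO2. Seeded 10^5 cells/well, medium renewed after 24 h, then exposed 24 h to 0.02–400 μM final (ethanol stock; 0.1% ethanol vehicle control). Viable cells by MTT; LD50 taken from curves. Means SD, three independent experiments in triplicate.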
# A549 [2] = assay: Cytotoxicity against human A549 cells after 24 hrs by MTT assay in presence of 3-methyladenine; assay type: functional
# Method in brief: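 A549 (HAM F12/glutamine, 10% FBS, 37 °C, 5% CO2) pretreated 2 weeks with 10 mM 3-MA in flask, medium changed every 2 days. Then 10^5 cells/well seeded in medium with 3-MA plus compounds at 0.02–400 μM final (ethanol vehicle, 0.1%), 24 h. Viability by MTT, LD50 derived. Means SD, three independent experiments, triplicates.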
# A549 [3] = assay: Cytotoxicity against human A549 cells assessed as PI positive cells after 24 hrs by flow cytometry; assay type: functional, cell-based
# Method in brief: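 A549 cells exposed 24 h to a range of compound concentrations, harvested by brief trypsinization, double-stained with Alexa Fluor 488 annexin V and propidium iodide, analysed by flow cytometry; percentage of cells positive for annexin V, PI or both scored against untreated control.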
# A549 [4] = assay: Cytotoxicity against human A549 cells after 24 hrs by MTT assay; assay type: functional; settings: A549, 24 h, read-out: LD50 (the source's name)
# Method in brief: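 Human alveolar epithelial A549 cells (ATCC) grown in HAM F12 with glutamine plus 10% FBS at 37 °C, 5% CO2. Seeded at 10^5 cells/well; after 24 h, medium renewed and compounds (ethanol stocks; vehicle control 0.1% ethanol) added to final 0.02–400 µM for 24 h. Viable cells by MTT; LD50 from concentration–response; means of three independent experiments with triplicates.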
# A549 [5] = assay: Induction of 3-methyladenine-inhibited autophagy in human A549 cells assessed as increase in ceramide levels
Compound,Activity (A549 [1]) [µM],Activity (A549 [2]),Activity (A549 [3]),CC50 (A549 [4]) [nM],Activity (A549 [5])
CCCCCCCCCCCCCC[C@H](O)[C@@H](O)[C@@H](N)CO,28.2,29.4 µM,–,–,–
CCCCCCCCCCCCCC[C@H]1OC[C@H](N)[C@@H]1O [2-EPI JASPINE B],–,inactive,Dose-dependent effect,1250,–
CCCCCCCCCCCCCC[C@@H]1OC[C@H](N)[C@H]1O,–,inactive,Dose-dependent effect,1500,–
CCCCCCCCCCCCCC[C@@H]1OC[C@H](N)[C@@H]1O [PACHASTRISSAMINE],–,inactive,Dose-dependent effect,130,Dose-dependent effect
CCCCCCCCCCCCCC[C@H]1OC[C@H](N)[C@H]1O,–,inactive,Dose-dependent effect,2500,–
